24 molecules from ChEMBL document CHEMBL1126132, “5,5-disubstituted hydantoins: syntheses and anti-HIV activity” (J Med Chem, 1992) can be followed below.

Molecules are shown by their SMILES.

The subject of experiment [1] is CCRF-CEM. Briefly: Inhibition of HIV-1 RF induced cytotoxicity in CEM cells; Inactive. The format is functional, cell-based. The method, boiled down: (§1)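 CEM cells at 5×10^3 per well were infected with HIV-1 RF at MOI 0.01, chosen to give complete cell killing by day 6. Five serial half-log dilutions starting at 100 μM were tested in triplicate. After 6 days at 37 °C, viability was read by XTT. IC50 is the minimum concentration inhibiting CPE by 50%, from semilog regression curve fitting.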

Experiment [2] relates to CCRF-CEM. Briefly: Compound was tested for antiviral activity by measuring its ability to inhibit HIV induced virus production in CEM cells. The class given is functional, Homo sapiens.
Experiment [3] concerns MT2. Briefly: Inhibition of HIV-1 RF induced cytotoxicity in MT-2 cells; Inactive. The class given is functional, cell-based. In short, it runs like this:
(§2)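 MT-2 cells at 5×10^3 per well were infected with HIV-1 RF at MOI 0.005, chosen to give complete killing at 6 days. Triplicate wells received five half-log dilutions from 100 μM. After 6 days at 37 °C, XTT colorimetry gave viability. IC50 is the minimum concentration reducing CPE by 50%, calculated by semilog regression.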

Experiment [4] relates to Human immunodeficiency virus type 1 (RF/HAT ISOLATE). Briefly: Inhibition of HIV-1 RF viral production in MT-2 cells. The format is functional, Human immunodeficiency virus 1, MT2.
Experiment [5] deals with CCRF-CEM. Briefly: Compound was tested for antiviral activity by measuring its ability to inhibit HIV induced virus production in CEM cells; NT indicates nontoxic uM. The class given is functional, cell-based. The following applies: Homo sapiens. In short, it runs like this:
(§3)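 Cytotoxicity was measured in uninfected cells with drug, in CEM or MT-2 at 5×10^3 per well. There were five half-log dilutions up to 100 μM, the highest concentration, in triplicate. Cells were incubated 6 days at 37 °C and viability was read by XTT. TC25 is the minimum concentration cutting viability by 25%; NT means nontoxic up to 100 μM.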

Experiment [6] deals with CCRF-CEM. Briefly: Compound was tested for antiviral activity by measuring its ability to inhibit HIV induced cell killing in CEM cells. The format is functional, cell-based. The following applies: Homo sapiens. In short, it runs like this:
as §1

For experiment [7], the system named is MT2. Briefly: Compound was tested for antiviral activity by measuring its ability to inhibit HIV induced virus production in MT-2 cells; NT indicates nontoxic uM. The class given is functional, cell-based. In short, it runs like this: as §3
The subject of experiment [8] is MT2. Briefly: Compound was tested for antiviral activity by measuring its ability to inhibit HIV induced cell killing in MT-2 cells. The format is functional, cell-based. The following applies: Homo sapiens. The method, boiled down:
as §2

The IC50 is the concentration that gives 50% inhibition. Read a low IC50 as greater potency in that assay. Consider `O=C1NC(=O)C(CSCc2ccc(Br)cc2)(CSCc2ccc(Br)cc2)N1`, for which the IC50 result with CCRF-CEM [1] and with MT2 [3] was “Nontoxic up to 100uM” in each case. For the same molecule, the TC25 was 16 µM in the experiment with CCRF-CEM [2] and 7 µM in experiment [4].
As to `NC(CSCc1ccccc1)(CSCc1ccccc1)C(=O)O`, the IC50 entry in the experiment on CCRF-CEM [1] and with MT2 [3] was “Nontoxic up to 100uM” each time. The TC25 entry was “Nontoxic up to 100uM” in the experiment with CCRF-CEM [5] and 60 µM in experiment [4].
On to `N#Cc1ccc(CSCC2(CSCc3ccc(C#N)cc3)NC(=O)NC2=O)cc1`, for which the TC25 in the experiment on CCRF-CEM [2] was determined as 15 µM; in experiment [4] it was 8 µM. In addition, the IC50 entry in the experiment with MT2 [3] was “Nontoxic up to 100uM”; in the experiment on CCRF-CEM [6], 25 µM.
On to `O=C1NC(=O)C(CSCc2ccncc2)(CSCc2ccncc2)N1`, for which the TC25 entry with CCRF-CEM [5] is “Nontoxic up to 100uM”; in experiment [4], 45 µM. Further, the IC50 result in the experiment on MT2 [3] was “Nontoxic up to 100uM”; in the experiment with CCRF-CEM [6] it was 53 µM.
Turning to `COc1ccc(CSCC2(CSCc3ccc(OC)cc3)NC(=O)NC2=O)cc1`, the TC25 (in the experiment on CCRF-CEM [2]; in experiment [4]) was 6 µM each time. In addition, the results for the IC50 entry in the experiment with MT2 [3] and in the experiment on CCRF-CEM [6] were “Nontoxic up to 100uM” and 23 µM, respectively.
Take `O=C1NC(=O)C(CSCc2cccnc2)(CSCc2cccnc2)N1`: the IC50 result in the experiment with CCRF-CEM [1] and in the experiment on MT2 [3] was “Nontoxic up to 100uM” in each case. In addition, the TC25 entry in the experiment with CCRF-CEM [5] and in the experiment with MT2 [7] (Homo sapiens) was “Nontoxic up to 100uM” throughout.
As for `O=C1NC(=O)C(CSCc2ccc(C(=O)O)cc2)(CSCc2ccc(C(=O)O)cc2)N1`, the IC50 result in the experiment with CCRF-CEM [1] and with MT2 [3] was “Nontoxic up to 100uM” in each case. For the same molecule, the TC25 result in the experiment with CCRF-CEM [5] and in the experiment on MT2 [7] was “Nontoxic up to 100uM” in each case.
`O=C1NC(=O)C(CSCCO)(CSCc2ccccc2)N1` (configuration not stated): the IC50 entry with CCRF-CEM [1] and with MT2 [3] was “Nontoxic up to 100uM” throughout. Also, the TC25 entry with CCRF-CEM [5] and with MT2 [7] (Homo sapiens) was “Nontoxic up to 100uM” throughout.
With `S=C1NC(=S)C(CSCc2ccccc2)(CSCc2ccccc2)N1`, the IC50 entry in the experiment on CCRF-CEM [1] is listed as “Nontoxic up to 100uM”. In addition, the TC25 (in the experiment with CCRF-CEM [2]; in experiment [4]) was 16 µM throughout.
Consider `COC(=O)c1ccc(CSCC2(CSCc3ccc(C(=O)OC)cc3)NC(=O)NC2=O)cc1`, for which the IC50 entry in the experiment on CCRF-CEM [1] and in the experiment with MT2 [3] was “Nontoxic up to 100uM” in each case. In addition, the values for the TC25 (in the experiment on CCRF-CEM [2]; in experiment [4]) were 25 µM and 10 µM, respectively.
For `O=C1NC(=O)C(CSCc2ccccn2)(CSCc2ccccn2)N1`, the values for the IC50 entry with CCRF-CEM [1] and in the experiment with MT2 [8] were “Nontoxic up to 100uM” and 81 µM, respectively. Also, the TC25 entry in the experiment on CCRF-CEM [5] and in the experiment with MT2 [7] (Homo sapiens) was “Nontoxic up to 100uM” each time.
Turning to `O=C1NC(=O)C(CSCC2CCCCC2)(CSCC2CCCCC2)N1`, the IC50 entry in the experiment with CCRF-CEM [1] and in the experiment on MT2 [3] was “Nontoxic up to 100uM” each time. For the same molecule, the TC25 was determined as 8 µM in the experiment with CCRF-CEM [2] and 12 µM in experiment [4].
Take `O=C1NC(=O)C(CSc2ccncc2)(CSc2ccncc2)N1`: the IC50 entry in the experiment on CCRF-CEM [1] and in the experiment on MT2 [3] was “Nontoxic up to 100uM” each time. The TC25 entry in the experiment with CCRF-CEM [5] was “Nontoxic up to 100uM”. Also, the NT result in the experiment with MT2 [7] is “Nontoxic up to 100uM”.
For `O=C1NC(=O)C(CSCc2cccs2)(CSCc2cccs2)N1`, the IC50 entry in the experiment on CCRF-CEM [1] and with MT2 [3] was “Nontoxic up to 100uM” in each case. Besides, the TC25 entry in the experiment on CCRF-CEM [5] was “Nontoxic up to 100uM”; in experiment [4], 17 µM.
Consider `O=C1NC(=O)C(CS)(CSCc2ccccc2)N1` (configuration not stated), for which the IC50 entry in the experiment on CCRF-CEM [1] is given as “Nontoxic up to 100uM”. The values for the TC25 (with CCRF-CEM [2]; in experiment [4]) were 34 µM and 50 µM, respectively.
On to `O=C1NC(=O)C(CSc2ccccc2)(CSc2ccccc2)N1`, for which the IC50 result in the experiment on CCRF-CEM [1] is on record as “Nontoxic up to 100uM”. Also, the TC25 in the experiment on CCRF-CEM [2] was found to be 64 µM; in experiment [4] it was 50 µM.
For `Nc1ccc(CSCC2(CSCc3ccc(N)cc3)NC(=O)NC2=O)cc1`, the TC25 result with CCRF-CEM [5] is “Nontoxic up to 100uM”; in experiment [4], 16 µM. Further, the IC50 with MT2 [8] turned out to be 6 µM; in the experiment with CCRF-CEM [6], 88 µM.
On to `O=C1NC(=O)C(CSC(=O)c2ccccc2)(CSC(=O)c2ccccc2)N1`, for which the TC25 was found to be 31 µM with CCRF-CEM [2] and 5 µM in experiment [4]. Also, the IC50 result was “Nontoxic up to 100uM” in the experiment on MT2 [3] and 7 µM in the experiment with CCRF-CEM [6].
Take `O=C1NC(=O)C(CSCc2cccc3ccccc23)(CSCc2cccc3ccccc23)N1`: the IC50 result with CCRF-CEM [1] and in the experiment on MT2 [3] was “Nontoxic up to 100uM” in each case. For the same molecule, the TC25 entry with CCRF-CEM [5] and in the experiment on MT2 [7] (Homo sapiens) was “Nontoxic up to 100uM” throughout.
Consider `O=C1NC(=O)C(CSCc2ccccc2)(CSCc2ccccc2)N1`, for which the figures for the 50% inhibitory concentration (IC50) entry with CCRF-CEM [1] and with MT2 [8] were “Nontoxic up to 100uM” and 17 µM, respectively. The TC25 entry in the experiment with CCRF-CEM [5] and in the experiment with MT2 [7] was “Nontoxic up to 100uM” throughout.
As for `O=C1NC(=O)C(CSCc2ccccc2)N1` (configuration not stated), the IC50 result in the experiment with CCRF-CEM [1] was “Nontoxic up to 100uM”. Further, the TC25 is 5 µM in the experiment with CCRF-CEM [2] and 2 µM in experiment [4].
For `O=C1NC(=O)C(CS)(CS)N1`, the results for the TC25 (in the experiment on CCRF-CEM [2]; in experiment [4]) were 3 µM and 0.8 µM, respectively. Besides, the half-inhibitory concentration (IC50) result was “Nontoxic up to 100uM” with MT2 [3] and 0.6 µM in the experiment with CCRF-CEM [6].
Turning to `O=C1NC(=O)C(COCc2ccccc2)(COCc2ccccc2)N1`, the IC50 entry in the experiment with CCRF-CEM [1] and in the experiment on MT2 [3] was “Nontoxic up to 100uM” throughout. The TC25 in the experiment on CCRF-CEM [2] was over 100 µM; in experiment [4], 87 µM.
Take `O=C1NC(=O)C(CSCc2ccc([N+](=O)[O-])cc2)(CSCc2ccc([N+](=O)[O-])cc2)N1`: the TC25 with CCRF-CEM [2] worked out at 9 µM; in experiment [4], 5 µM. Also, the IC50 entry in the experiment on MT2 [3] was “Nontoxic up to 100uM”; in the experiment with CCRF-CEM [6] it was 19 µM.
